From ChEMBL document CHEMBL4706494, “Design, synthesis characterization and biological evaluation of novel multi-isoform ALDH inhibitors as potential anticancer agents” (Eur J Med Chem, 2020) come the findings set out here.

Each structure is given as a SMILES string. Bounds are passed on as bounds.

The target of one assay is T1, Aldehyde dehydrogenase 1A1 (Homo sapiens, UniProt P00352).
T1 sequence (P00352 whole entry): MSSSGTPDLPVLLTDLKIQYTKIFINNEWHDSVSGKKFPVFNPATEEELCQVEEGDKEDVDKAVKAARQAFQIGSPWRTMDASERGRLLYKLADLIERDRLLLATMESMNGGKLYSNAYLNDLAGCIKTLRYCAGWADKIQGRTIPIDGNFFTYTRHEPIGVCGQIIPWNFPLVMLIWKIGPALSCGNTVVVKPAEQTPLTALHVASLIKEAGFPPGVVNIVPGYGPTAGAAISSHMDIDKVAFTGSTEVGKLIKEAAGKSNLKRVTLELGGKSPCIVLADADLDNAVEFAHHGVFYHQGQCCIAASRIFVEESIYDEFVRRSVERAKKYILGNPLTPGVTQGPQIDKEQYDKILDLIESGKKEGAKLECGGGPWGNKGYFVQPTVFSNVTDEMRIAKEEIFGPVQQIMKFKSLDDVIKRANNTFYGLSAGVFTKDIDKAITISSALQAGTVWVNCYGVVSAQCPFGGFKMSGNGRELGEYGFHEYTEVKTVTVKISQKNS
In words: Inhibition of ALDH1A1 (unknown origin) assessed as NADH formation using propionaldehyde as substrate.
With `N=C(N)[Se]Cc1ccc(CN2C(=O)C(=O)c3cccc(C(F)(F)F)c32)cc1`, the IC50 (as a rule, the concentration that inhibits the measured activity by half) worked out at 657 nM.

Turning to `N=C(N)SCc1ccc(CN2C(=O)C(=O)c3cc(Br)ccc32)cc1`, the IC50 turned out to be 8520 nM.

Regarding `N=C(N)[Se]Cc1ccc(CN2C(=O)C(=O)c3cc(F)cc(Br)c32)cc1`, the IC50 was 420 nM.

Another assay deals with T2, Aldehyde dehydrogenase, mitochondrial (Homo sapiens, UniProt P05091).
T2 sequence (P05091 whole entry): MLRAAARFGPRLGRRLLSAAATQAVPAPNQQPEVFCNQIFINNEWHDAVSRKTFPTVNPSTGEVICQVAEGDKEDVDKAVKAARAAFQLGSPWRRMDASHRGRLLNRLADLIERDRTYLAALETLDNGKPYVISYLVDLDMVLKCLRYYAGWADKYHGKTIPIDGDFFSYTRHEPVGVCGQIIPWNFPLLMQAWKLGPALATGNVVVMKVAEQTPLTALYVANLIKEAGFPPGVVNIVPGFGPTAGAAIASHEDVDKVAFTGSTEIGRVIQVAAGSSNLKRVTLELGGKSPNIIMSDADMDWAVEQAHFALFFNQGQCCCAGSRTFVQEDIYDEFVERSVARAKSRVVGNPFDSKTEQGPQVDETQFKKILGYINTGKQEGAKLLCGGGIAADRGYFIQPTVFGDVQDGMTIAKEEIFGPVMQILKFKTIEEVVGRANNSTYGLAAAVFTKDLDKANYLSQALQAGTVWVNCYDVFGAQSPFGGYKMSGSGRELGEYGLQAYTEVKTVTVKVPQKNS
Kind of assay: Inhibition of ALDH2 (unknown origin) assessed as NADH formation using acetaldehyde as substrate. Summed up: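 Enzyme at 0.5 µg/mL preincubated 15 min with varied inhibitor concentrations. Reaction started with 2 mM acetaldehyde plus NAD+ in buffer, as for the ALDH1A1 assay.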
On to `N=C(N)[Se]Cc1ccc(CN2C(=O)C(=O)c3cccc(C(F)(F)F)c32)cc1`, for which the IC50 was 3490 nM.

As for `N=C(N)SCc1ccc(CN2C(=O)C(=O)c3cc(Br)ccc32)cc1`, the IC50 was more than 10000 nM.

Turning to `N=C(N)[Se]Cc1ccc(CN2C(=O)C(=O)c3cc(F)cc(Br)c32)cc1`, the IC50 was 1920 nM.

The next assay deals with T3, Aldehyde dehydrogenase, dimeric NADP-preferring (Homo sapiens, UniProt P30838).
T3 sequence (P30838 whole entry): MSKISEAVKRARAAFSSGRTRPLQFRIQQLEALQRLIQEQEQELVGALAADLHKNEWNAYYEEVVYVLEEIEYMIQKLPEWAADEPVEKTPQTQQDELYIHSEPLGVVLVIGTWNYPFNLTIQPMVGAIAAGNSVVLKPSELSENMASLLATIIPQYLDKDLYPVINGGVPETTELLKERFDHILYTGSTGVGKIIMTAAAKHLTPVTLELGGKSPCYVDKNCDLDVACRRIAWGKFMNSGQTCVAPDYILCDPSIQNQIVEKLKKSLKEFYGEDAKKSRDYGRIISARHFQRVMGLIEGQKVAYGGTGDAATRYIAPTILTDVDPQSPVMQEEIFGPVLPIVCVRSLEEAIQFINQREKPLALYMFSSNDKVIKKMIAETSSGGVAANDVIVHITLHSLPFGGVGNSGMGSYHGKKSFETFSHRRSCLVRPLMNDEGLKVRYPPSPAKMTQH
In words: Inhibition of ALDH3A1 (unknown origin) assessed as NADH formation using 4-nitrobenzaldehyde as substrate. Summed up: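 Protein at 0.2 µg/mL exposed 15 min to graded inhibitor concentrations. 1 mM 4-nitrobenzaldehyde substrate with NAD+ then added, run as for the ALDH1A1 assay.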
`N=C(N)SCc1ccc(CN2C(=O)C(=O)c3cc(Cl)ccc32)cc1`: the half-maximal inhibitory concentration (IC50) is 3070 nM.

`N=C(N)[Se]Cc1ccc(CN2C(=O)C(=O)c3cc(Cl)cc(Cl)c32)cc1`: the IC50 is 327 nM.

With `N=C(N)SCc1ccc(CN2C(=O)C(=O)c3cccc(C(F)(F)F)c32)cc1`, the IC50 stood at 246 nM.

Consider `N=C(N)[Se]Cc1ccc(CN2C(=O)C(=O)c3cccc(C(F)(F)F)c32)cc1`, for which the IC50 was determined as 251 nM.

Turning to `N=C(N)SCc1ccc(CN2C(=O)C(=O)c3cc(Br)ccc32)cc1`, the IC50 is 4880 nM.

Take `N=C(N)[Se]Cc1ccc(CN2C(=O)C(=O)c3cc(F)cc(Br)c32)cc1`: the IC50 was 368 nM.
